Assays:
site IQ = settings: ref Orr et al., 2013; cited from earlier work
[1] = test system: site IQ of mitochondrial respiratory complex I; type: biochemical, rat; settings: for IC50: read-out: IC50 against superoxide-H2O2 production from site IQ, isolated rat skeletal muscle mitochondria
In short: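 Freshly isolated rat skeletal muscle mitochondria, in the high-throughput screen run in 1,536-well format with library compounds at 10 µM. H2O2 was detected by Amplex UltraRed, which horseradish peroxidase oxidises to fluorescent resorufin. Data were normalised to the plate median signal, and rotenone was included on every plate as the positive site IQ inhibitor.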

intestinal stem cells = experiment: In vivo stem cell proliferation assays in Drosophila intestine; set-up: species or system Drosophila melanogaster; settings: dietary, 800 nM; 50 µM tunicamycin
In short: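 Tunicamycin model: w;esgGal4,UAS-GFP virgins were crossed to Oregon Red males. Six-day-old offspring were starved 4 hr, fed 24 hr on 5% sucrose with 0.8% DMSO plus test compound, starved 1 hr, then given the same food with 50 µM tunicamycin for 24 hr. Adult female intestines were fixed and immunostained for phospho-histone H3, and positive cells were counted manually.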

H9c2 rat cardiomyoblasts = experiment: ER stress protection assay: caspase 3/7 activation by tunicamycin; type: cell-based; settings: H9c2 cells, 0.5 µg/ml tunicamycin, 24 hr
In short: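 H9c2 cardiomyoblasts were seeded at 8,000 cells/well and grown 24 hr in DMEM with 10% FBS. Test compound or 1% DMSO vehicle was added, then 0.5 µg/ml tunicamycin 15 min later. After a further 24 hr, caspase 3/7 activity was read by luminescence. Background from cells without tunicamycin was subtracted, and values were normalised to vehicle-treated tunicamycin-exposed cells.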

perfused mouse heart = experiment: Langendorff-perfused heart model of ischemia-reperfusion injury; settings: 1.6 µM for 5 min at reperfusion
In short: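 Mouse hearts were excised under tribromoethanol anaesthesia and perfused retrogradely at 4 ml/min in modified Krebs-Henseleit buffer with glucose, palmitate/BSA, lactate and pyruvate. After 20 min equilibration, hearts had 25 min global no-flow ischaemia and 60 min reperfusion. Test compound (1.6 µM) or 0.05% DMSO was infused for 5 min at reperfusion onset. Rate × developed pressure was normalised to pre-ischaemic baseline, infarct area was measured by TTC in 4–6 slices, and n = 6 per group.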

SMILES	concentrations with off-target effects (site IQ) [µM]	inhibition of the fluorescent signal (positive inhibitor of site IQ) ([1]; plate control in screen) [%]	IC50 [1] [µM]	suppression of tunicamycin-induced increase in mitotic marker phospho-histone H3 (intestinal stem cells)	caspase 3/7 activation by tunicamycin (H9c2 rat cardiomyoblasts)	post-ischemic recovery of cardiac function (rate × pressure product) (perfused mouse heart; 25 min ischemia)	infarct size (perfused mouse heart; TTC staining)
O=[N+]([O-])c1ccc(Oc2ccc(S(=O)(=O)NC3CCCCC3)cc2)cc1 [CN-POBS, N-cyclohexyl-4-(4-nitrophenoxy) benzenesulfonamide]	> 10	–	–	–	–	–	–
C=C(C)[C@H]1Cc2c(ccc3c2O[C@@H]2COc4cc(OC)c(OC)cc4[C@@H]2C3=O)O1 [Rotenone, reference compound]	–	> 85	–	–	–	–	–
CC(=O)Nc1cccc(NC(=O)C(=O)NCCc2sc(-c3ccc(C)cc3)nc2C)c1 [S1QEL1.1]	–	–	0.07	up to 45%	strongly attenuated caspase activation	significantly improved	small but significant decrease
CCCCC1CCC(C(=O)NCCS(=O)(=O)N2CCN(c3cccc(Cl)c3)CC2)CC1 (stereo not shown) [S1QEL2.2]	–	–	1.5	up to 45%	also did so at higher concentrations	–	–

From PMC5061631 (Cell metabolism, 2016)
